Source: PubChem (several laboratories)
The list is not random: actives were taken first. Their share in the collection is about 3.5%.
WT yeast gro inh: growth inhibition of WT strain, primary screen, mitochondrial fusion inhibitor project, WT and mutant strains, chemical genetic; inhibition, % at 10 µM; 2.1% of 190,000 active; mitochondrial fusion phenotypic screen; in the data active = inhibition above about 58%; tested in S. cerevisiae
MEKK3 PB1 HTS: modulators of MEKK3-MEK5 PB1 binding, primary screen, biochemical, wildtype MEKK3, multiplex bead flow cytometry, Alexa488-MEK5; Mitogen-activated protein kinase kinase kinase 3 (Homo sapiens), Q99759; bead-based flow cytometry, Alexa488-MEK5 binding to MEKK3; actives lie on both sides; 0 = blocked by unlabeled MEK5, 100 = vehicle; binding response (% of control), % at 10 µM; 1.4% of 290,000 active; AID 1529, 2009;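 active = binding response more than 3 SD above or below the average of its plate-row segment, actives on both sides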;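 note: Alexa488 bead fluorescence after subtracting the streptavidin-only scavenger bead signal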
Target sequence (Q99759 whole entry, looked up): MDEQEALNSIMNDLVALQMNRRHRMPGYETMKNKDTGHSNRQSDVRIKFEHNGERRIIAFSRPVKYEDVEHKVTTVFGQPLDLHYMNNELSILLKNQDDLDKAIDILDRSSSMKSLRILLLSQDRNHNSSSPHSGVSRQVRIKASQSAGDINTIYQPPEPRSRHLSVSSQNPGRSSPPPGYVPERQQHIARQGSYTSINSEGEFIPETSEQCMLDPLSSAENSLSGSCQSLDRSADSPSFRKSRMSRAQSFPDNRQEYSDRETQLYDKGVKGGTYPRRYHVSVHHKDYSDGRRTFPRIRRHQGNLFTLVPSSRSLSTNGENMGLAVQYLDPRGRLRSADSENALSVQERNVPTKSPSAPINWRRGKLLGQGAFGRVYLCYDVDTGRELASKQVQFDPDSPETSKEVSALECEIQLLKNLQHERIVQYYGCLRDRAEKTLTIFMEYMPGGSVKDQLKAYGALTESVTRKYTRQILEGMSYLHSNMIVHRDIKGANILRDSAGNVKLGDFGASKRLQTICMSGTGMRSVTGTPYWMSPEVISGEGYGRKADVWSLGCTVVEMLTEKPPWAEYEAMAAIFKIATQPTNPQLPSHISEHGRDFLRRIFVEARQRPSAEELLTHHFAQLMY
MEKK2 WT-MEK5: modulators of MEK5 binding to wildtype MEKK2, primary screen, biochemical, multiplex bead flow cytometry, Alexa488-MEK5. Mitogen-activated protein kinase kinase kinase 2 (Homo sapiens), Q9Y2U5. Alexa488-MEK5 binding to MEKK2 WT; actives lie on both sides. binding response (% of control), % at 10 µM. 1.1% of 290,000 active; in the data active = binding response below about 67% or above about 130%
ABCB1 inh: ABCB1 efflux pump inhibitors, primary screen, cell-based, multiplex, flow cytometry, ABCG2 counter-screen | CCRF-Adr cells, JC-1 efflux | 0.067% of 190,000 active | inhibition, % at 6.6 µM | ATP-dependent translocase ABCB1 (Homo sapiens), P08183; in the data active = inhibition above about 40%;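 note: higher value means more JC-1 retained so stronger ABCB1 efflux block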
MEKK2mut PB1 HTS: MEK5 binding signal on mutant MEKK2 PB1, primary screen, biochemical, multiplex bead flow cytometry, Alexa488-MEK5 | Alexa488-MEK5 binding to MEKK2 mutant | AID 1530, 2009 | percent response, % at 10 µM | 0.35% of 290,000 active; in the data active = percent response above about 24%, passing the limit was not always enough
ABCG2 block: ABCG2 efflux pump inhibitors, primary screen, multiplex with ABCB1, IgMXP3 cells, flow cytometry; inhibition, % at 6.6 µM; Broad substrate specificity ATP-binding cassette transporter ABCG2 (Homo sapiens), Q9UNQ0; JC-1 efflux; 0.1% of 190,000 active; AID 1325, 2008;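 active = inhibition above 80%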
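System: two drug-resistant human cell lines, ABCG2 and ABCB1; controls: nicardipine high and DMSO low controls; times: 10 min exposure at 25 °C with rotation, no wash; detection: flow cytometry of retained JC-1 fluorescence; read-out basis: percent efflux inhibition, scaled nicardipine 100% to DMSO 0%; doses: one concentration, 6.6 µM final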
A number is an active result; - = inactive; . = no result given; [ ] = another dose, or the depositor's remark.

SMILES	WT yeast gro inh	MEKK3 PB1 HTS	MEKK2 WT-MEK5	ABCB1 inh	MEKK2mut PB1 HTS	ABCG2 block
C/C(=N\Nc1nc2c(s1)CCCC2)c1ccc(Cl)cc1	72	-	-	-	-	-
CC(=O)/C(C#N)=C1\NC(=O)C(Cc2ccccc2Cl)S1 (configuration not stated)	76	-	-	-	-	-
O=[N+]([O-])c1cc(C(F)(F)F)cc([N+](=O)[O-])c1NCc1cccnc1	-	-	-	-	-	-
CCn1cc(C(=O)NCCc2ccccc2)c(=O)c2cc(F)c(N3CCN(C)CC3)cc21	62	-	-	-	-	-
CCCC[C@@H]1C[C@H]1[C@@H](NC(=O)c1ccco1)c1ccc(Cl)cc1	73	-	-	-	-	-
Cc1ccc(S(=O)(=O)N2CCCC2C(=O)NCc2ccncc2)cc1 (configuration not stated)	.	-	-	.	-	.
CCNC(=O)CSc1nnc(C2CC2)n1-c1ccccc1	-	-	-	-	-	-
COC(=O)COc1ccc(S(=O)(=O)NCc2ccc3c(c2)OCO3)cc1C	.	-	-	.	-	.
N#C/C(=C\c1ccc(N2CCOCC2)o1)C(=O)Nc1ccc(O)cc1	-	-	-	-	-	-
CNC(=O)c1nn(-c2ccc(Cl)cc2)ccc1=O	98	-	-	-	-	-
CCOC(=O)NC(c1ccc(C(C)C)cc1)C(Cl)(Cl)Cl (configuration not stated)	68.7	-	-	-	-	-
Cc1cc(C)c2sc(N(CCN(C)C)C(=O)c3c(F)cccc3F)nc2c1	62	-	-	-	-	-
CCCCN(C)C(=S)Nc1ccc(Oc2ccccc2)cc1	59	-	-	-	-	-
CCOC(=O)C1=C(COCCN)NC(C)=C(C(=O)OC)C1c1ccccc1Cl (configuration not stated)	.	-	-	.	-	.
O=C(CCl)Nc1ccccc1C(=O)NCc1ccccc1	-	-	-	-	-	-
COC(=O)CC1=C(C(=O)OC)C(c2cccs2)C(C#N)=C(N)O1 (configuration not stated)	-	-	-	-	-	-
Cn1cccc1/C=N/n1c(-c2ccc(Cl)cc2)n[nH]c1=S	-	-	-	-	-	-
Cn1nnc(NC(=S)NC(=O)c2ccc(-c3ccc(Br)cc3)o2)n1	58.5	-	-	-	-	-
COCCOc1cc(-n2ccnc2SC)c(Cl)cc1Cl	-	-	-	-	-	-
CC1CCN(C(=O)/C=C/c2ccc(C(C)(C)C)cc2)CC1	61.6	-	-	-	-	-
N#CCCN(C(=O)c1cc2c(s1)-c1ccccc1S(=O)(=O)C2)c1ccccc1	.	-	-	.	-	.
Cc1cc(C)n(-c2nc3ccccc3nc2N2CCC(C)CC2)n1	-	-	-	-	-	-
CCOC(=O)C(CC)(CC)C(=O)/C=C/c1ccc(Br)cc1	61.4	-	-	-	-	-
CC(=O)n1c(-c2ccccc2)c(CO)c2ccccc21	.	-	-	.	-	.
CCc1nc(N(CC)CC)c2oc3ccccc3c2n1	-	-	-	-	-	-
SMILES	WT yeast gro inh	MEKK3 PB1 HTS	MEKK2 WT-MEK5	ABCB1 inh	MEKK2mut PB1 HTS	ABCG2 block
CC1(C)CC2CC(C)(CN2C(=O)c2cc(-c3ccccc3O)on2)C1 (configuration not stated)	63	-	-	-	-	-
CCOc1ccc(S(=O)(=O)N2CCN(C(=O)c3cc4c(s3)CCCC4)CC2)cc1	63	-	-	-	-	-
COc1cccc(N2CCN(c3ccc4nnc(CCC(=O)Nc5ccccn5)n4n3)CC2)c1	.	-	-	.	-	.
COc1ccc2nc(C)cc(Nc3ccc(C)cc3)c2c1	.	-	-	.	-	.
O=C1CC(c2ccccc2Cl)=NN(c2ncnc3ccccc23)C1=O	-	-	-	-	-	-
CCN(CC)c1ccc(O)c(C=Nc2ccc(C)c(C)c2)c1	-	-	-	-	-	-
CC(C)[C@@H](C(=O)N[C@@H](Cc1ccccc1)C(=O)O)N1C(=O)N2CCc3c([nH]c4ccccc34)[C@@]2(C)C1=O	.	-	-	.	-	.
O=P(OC1CCCCC1)(OC1CCCCC1)C(O)c1ccc(Cl)cc1Cl (configuration not stated)	-	-	-	-	-	-
COc1ccccc1-c1cc(C(F)(F)F)nc(NCc2ccco2)n1	60.0	-	-	-	-	-
Cc1cc(N2CCN(C)CC2)nc2ccc(NC(=S)NCCN3CCc4ccccc4C3)cc12	-	-	158.0	-	-	-
NCCCN1CCOCC1	-	-	-	-	-	-
O=C1C=C(c2cc3ccccc3s2)CCC1	.	-	-	.	-	.
CC1CCCCN1CC(O)COCc1ccccc1 (configuration not stated)	.	-	-	.	-	.
Cc1ccccc1Cc1c(C)nc2nc(SCC(=O)NCCCN3CCCC3)nn2c1C	.	-	136.0	.	-	.
COc1ccc(/C=N/Nc2cc(C)nc(-n3nc(C)cc3C)n2)cc1	60	-	-	-	-	-
O=C1c2ccccc2S(=O)(=O)c2cc(N3CCN(c4ccccc4)CC3)ccc21	.	-	-	.	-	.
COCCn1c(N)c(C(=S)NC(=O)c2cccs2)c(=O)[nH]c1=O	.	-	-	.	-	.
Cc1ccc(Cl)cc1N1CCN(C(=S)NCCc2ccccc2)CC1	66	-	-	-	-	-
C=CCNC(=O)C1CC2Cn3c(nc4cc5ccccc5cc43)C2N1C (configuration not stated)	.	-	-	.	-	.
O=C1c2cccc3c([N+](=O)[O-])ccc(c23)C(=O)N1Cc1cccnc1	64	-	-	-	-	-
O=[N+]([O-])c1ccc(O)c(-c2nc(-c3ccccc3)c(-c3cccs3)[nH]2)c1	72.2	-	-	-	-	-
Cc1cc2ncn(/N=C/c3cccnc3)c2cc1C	61.4	-	-	-	-	-
O=C(C1CCCCC1)N(Cc1nc2sc3c(c2c(=O)[nH]1)CCCC3)Cc1cccs1	59	-	-	-	-	-
COC(=O)c1cc(S(=O)(=O)NCC2CCN(CCc3cccs3)CC2)cn1C	.	-	-	.	-	.
CC(C)c1ccc(/C=C(\NC(=O)c2ccccc2)C(=O)NCCN2CCOCC2)cc1	.	-	-	.	-	.
CCOC(=O)Nc1sc(C)nc1-c1ccccc1	-	-	-	-	-	-
